# Data published in ChEMBL document CHEMBL1137710, “Synthesis and in vitro antitumor activity of new quinoxaline derivatives” (2009).
# Legend:
# Format in all cases: functional
# LOX IMVI = assay: Growth inhibition of human LOXIMVI cells after 48 hrs by sulforhodamine B assay
# Method in brief: (§1)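 NCI 60-human-tumor-cell-line panel, with compounds tested over a 5-log dose range. Values are taken from dose-response curves as log10 molar concentrations: GI50 is 50% net growth inhibition, TGI is total growth inhibition, and LC50 is 50% net cell death.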
# OVCAR-3 = assay: Growth inhibition of human OVCAR-3 cells after 48 hrs by sulforhodamine B assay; conditions: OVCAR-3, 48 h; method in brief: as §1
# ACHN = assay: Growth inhibition of human ACHN cells after 48 hrs by sulforhodamine B assay
# KM12 = assay: Growth inhibition of human KM12 cells after 48 hrs by sulforhodamine B assay; conditions: KM12, 48 h; method in brief: as §1
# A498 = assay: Growth inhibition of human A498 cells after 48 hrs by sulforhodamine B assay; conditions: A498, 48 h; method in brief: as §1
# NCI-H522 = assay: Growth inhibition of human NCI-H522 cells after 48 hrs by sulforhodamine B assay; conditions: NCI-H522, 48 h; method in brief: as §1
# MOLT-4 = assay: Growth inhibition of human MOLT4 cells after 48 hrs by sulforhodamine B assay; conditions: MOLT-4, 48 h; method in brief: as §1
# HCT-15 = assay: Growth inhibition of human HCT15 cells after 48 hrs by sulforhodamine B assay; conditions: HCT-15, 48 h; method in brief: as §1
# SF-539 = assay: Growth inhibition of human SF539 cells after 48 hrs by sulforhodamine B assay; conditions: SF-539, 48 h; method in brief: as §1
# CAKI-1 = assay: Growth inhibition of human Caki1 cells after 48 hrs by sulforhodamine B assay; conditions: CAKI-1, 48 h; method in brief: as §1
# SR = assay: Growth inhibition of human SR cells after 48 hrs by sulforhodamine B assay
# Method in brief: (§2)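 Run in the NCI 60-human-tumour-cell-line panel, tested over a 5-log dose range. Dose–response curves gave three values per cell line, each as a log10 molar concentration: GI50 (50% inhibition of net cell growth), TGI (total inhibition of net growth) and LC50 (50% net cell death). The mean graph midpoint is the arithmetic mean over all lines, with insensitive lines entered at the highest concentration tested.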
# K562 = assay: Growth inhibition of human K562 cells after 48 hrs by sulforhodamine B assay; conditions: K562, 48 h; method in brief: as §1
# [1] = Growth inhibition of human Hs 578T cells after 48 hrs by sulforhodamine B assay; method in brief: as §1
# SN12C = assay: Growth inhibition of human SN12C cells after 48 hrs by sulforhodamine B assay; method in brief: as §2
# SK-MEL-2 = assay: Growth inhibition of human SK-MEL-2 cells after 48 hrs by sulforhodamine B assay; conditions: SK-MEL-2, 48 h; method in brief: as §1
# OVCAR-5 = assay: Growth inhibition of human OVCAR5 cells after 48 hrs by sulforhodamine B assay; conditions: OVCAR-5, 48 h; method in brief: as §1
# NCI-H322M = assay: Growth inhibition of human NCI-H322M cells after 48 hrs by sulforhodamine B assay; method in brief: as §1
# HL-60(TB) = assay: Growth inhibition of human HL-60(TB) cells after 48 hrs by sulforhodamine B assay; conditions: HL-60, 48 h
# Method in brief: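 Tested only on compounds active in a three-line prescreen, in the NCI 60-human-tumour-cell-line panel over a 5-log dose range. Values come from dose–response curves as log10 molar GI50, the concentration inhibiting 50% net cell growth. Log10 TGI (total growth inhibition) and log10 LC50 (50% net cell death) were derived too. Mean graph midpoints include insensitive lines at the highest concentration tested.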
# BT-549 = assay: Growth inhibition of human BT549 cells after 48 hrs by sulforhodamine B assay; conditions: BT-549, 48 h; method in brief: as §1
# NCI/ADR-RES = assay: Growth inhibition of human NCI/ADR-RES cells after 48 hrs by sulforhodamine B assay; method in brief: as §1
# HT-29 = assay: Growth inhibition of human HT-29 cells after 48 hrs by sulforhodamine B assay; conditions: HT-29, 48 h; method in brief: as §1
# HOP-62 = assay: Growth inhibition of human HOP62 cells after 48 hrs by sulforhodamine B assay; conditions: HOP-62, 48 h; method in brief: as §1
# HOP-92 = assay: Growth inhibition of human HOP92 cells after 48 hrs by sulforhodamine B assay; conditions: HOP-92, 48 h; method in brief: as §1
# EKVX = assay: Growth inhibition of human EKVX cells after 48 hrs by sulforhodamine B assay; method in brief: as §1
# SNB-75 = assay: Growth inhibition of human SNB75 cells after 48 hrs by sulforhodamine B assay; conditions: SNB-75, 48 h; method in brief: as §2
# UO-31 = assay: Growth inhibition of human UO31 cells after 48 hrs by sulforhodamine B assay; conditions: UO-31, 48 h; method in brief: as §2
# 786-0 = assay: Growth inhibition of human 786-0 cells after 48 hrs by sulforhodamine B assay; conditions: 786-0, 48 h; method in brief: as §1
# [2] = read-out: pLC50 (the source's name) (converted)
compound,measurement,setting,value
COc1cc(CNc2nc3cc(N)cc(N)c3nc2-c2ccccc2)cc(OC)c1OC,GI50,LOX IMVI,3.16 µM
same,LC50,LOX IMVI,26.3 µM
same,TGI,LOX IMVI; read-out: pTGI (converted),10.5 µM
same,GI50,OVCAR-3,1.15 µM
same,CC50,OVCAR-3; [2],18.2 µM
same,TGI,OVCAR-3; read-out: pTGI (converted),3.39 µM
same,GI50,ACHN,5.37 µM
same,CC50,ACHN; [2],23.4 µM
same,TGI,ACHN; read-out: pTGI (converted),11.2 µM
same,GI50,KM12,0.479 µM
same,LC50 (50% net cell kill),KM12,> 50.1 µM
same,TGI,KM12; read-out: pTGI (converted),10.2 µM
same,GI50,A498,6.31 µM
same,CC50,A498; [2],33.9 µM
same,TGI,A498; read-out: pTGI (converted),14.8 µM
same,GI50,NCI-H522,> 50.1 µM
same,LC50,NCI-H522,> 50.1 µM
same,TGI,NCI-H522; read-out: pTGI (converted),> 50.1 µM
same,GI50,MOLT-4,12.3 µM
same,LC50,MOLT-4,> 50.1 µM
same,TGI,MOLT-4; read-out: pTGI (converted),> 50.1 µM
same,GI50,HCT-15,3.24 µM
same,LC50,HCT-15,> 50.1 µM
same,TGI,HCT-15; read-out: pTGI (converted),13.8 µM
same,GI50,SF-539,1.35 µM
same,LC50,SF-539,26.9 µM
same,TGI,SF-539; read-out: pTGI (converted),7.94 µM
same,GI50,CAKI-1,1.91 µM
same,CC50,CAKI-1; [2],31.6 µM
same,TGI,CAKI-1; read-out: pTGI (converted),8.71 µM
same,GI50,SR,0.891 µM
same,LC50 (concentration giving 50% net cell death),SR,> 50.1 µM
same,TGI,SR; read-out: pTGI (converted),> 50.1 µM
same,GI50,K562,1.78 µM
same,LC50,K562,> 50.1 µM
same,TGI,K562; read-out: pTGI (converted),> 50.1 µM
same,GI50,[1],3.02 µM
same,CC50,[1]; [2],> 50.1 µM
same,TGI,[1]; read-out: pTGI (converted),33.1 µM
same,GI50,SN12C,8.71 µM
same,CC50,SN12C; [2],32.4 µM
same,TGI,SN12C; read-out: pTGI (converted),16.6 µM
same,GI50,SK-MEL-2,16.2 µM
same,CC50,SK-MEL-2; [2],> 50.1 µM
same,TGI,SK-MEL-2; read-out: pTGI (converted),> 50.1 µM
same,GI50,OVCAR-5,21.4 µM
same,CC50,OVCAR-5; [2],> 50.1 µM
same,TGI,OVCAR-5; read-out: pTGI (converted),> 50.1 µM
same,GI50,NCI-H322M,3.02 µM
same,LC50,NCI-H322M,> 50.1 µM
same,TGI,NCI-H322M; read-out: pTGI (converted),15.8 µM
same,GI50,HL-60(TB),1.26 µM
same,LC50,HL-60(TB),> 50.1 µM
same,TGI,HL-60(TB); read-out: pTGI (converted),> 50.1 µM
same,GI50,BT-549,3.8 µM
same,CC50,BT-549; [2],27.5 µM
same,TGI,BT-549; read-out: pTGI (converted),11.2 µM
same,GI50,NCI/ADR-RES,10.2 µM
same,CC50,NCI/ADR-RES; [2],46.8 µM
same,TGI,NCI/ADR-RES; read-out: pTGI (converted),21.9 µM
same,GI50,HT-29,8.71 µM
same,LC50,HT-29,43.7 µM
same,TGI,HT-29; read-out: pTGI (converted),19.5 µM
same,GI50,HOP-62,17 µM
same,LC50,HOP-62,> 50.1 µM
same,TGI,HOP-62; read-out: pTGI (converted),> 50.1 µM
same,GI50,HOP-92,1.2 µM
same,LC50 (50% net cell death),HOP-92,> 50.1 µM
same,TGI,HOP-92; read-out: pTGI (converted),3.09 µM
same,GI50,EKVX,1.95 µM
same,LC50 (50% net cell kill),EKVX,27.5 µM
same,TGI,EKVX; read-out: pTGI (converted),8.32 µM
same,GI50,SNB-75,0.813 µM
same,LC50,SNB-75,> 50.1 µM
same,TGI,SNB-75; read-out: pTGI (converted),14.5 µM
same,GI50,UO-31,11.2 µM
same,CC50,UO-31; [2],> 50.1 µM
same,TGI,UO-31; read-out: pTGI (converted),> 50.1 µM
same,GI50,786-0,15.5 µM
same,CC50,786-0; [2],> 50.1 µM
same,TGI,786-0; read-out: pTGI (converted),> 50.1 µM
